Assay results published in ChEMBL document CHEMBL1134940, “Highly potent non-peptidic inhibitors of the HCV NS3/NS4A serine protease” (Bioorg Med Chem Lett, 2002).

Columns and labels:
Type in all cases: protein-complex assay, Hepacivirus hominis
[1] = biological target: T1, Hepatitis C virus serine protease, NS3/NS4A (Hepatitis C virus, UniProt A3EZI9+D2K2A8); experiment: Inhibition of HCV serine protease NS3/NS4A in the presence of EDTA
Outline: (§1)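 No Zn(II) added; EDTA included. Inhibitor at varying concentrations preincubated 30 min at room temperature (21–24 °C). Reaction started with the quenched-fluorescence substrate Ac-DED(Edans)EE-Abu[COO]-ASK(Dabcyl)-CONH₂.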

[2] = biological target: T1, Hepatitis C virus serine protease, NS3/NS4A; experiment: Inhibition of HCV serine protease NS3/NS4A in the presence of Zn
Outline: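 Same setup run with ZnCl₂ added instead of EDTA. NS3 protease construct (first 183 residues; 12 nM active sites) plus the 17-residue NS4A surrogate peptide. Inhibitor at several concentrations preincubated 30 min at 21–24 °C. The Edans/Dabcyl quenched-fluorescence depsipeptide substrate was then added to start the reaction.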

[3] = biological target: T1, Hepatitis C virus serine protease, NS3/NS4A; experiment: Inhibition of HCV serine protease NS3/NS4A in the presence of EDTA.; outline: as §1

T1 sequence (D2K2A8 whole entry): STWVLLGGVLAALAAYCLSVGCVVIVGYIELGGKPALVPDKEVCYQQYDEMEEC
T1 sequence (A3EZI9 whole entry): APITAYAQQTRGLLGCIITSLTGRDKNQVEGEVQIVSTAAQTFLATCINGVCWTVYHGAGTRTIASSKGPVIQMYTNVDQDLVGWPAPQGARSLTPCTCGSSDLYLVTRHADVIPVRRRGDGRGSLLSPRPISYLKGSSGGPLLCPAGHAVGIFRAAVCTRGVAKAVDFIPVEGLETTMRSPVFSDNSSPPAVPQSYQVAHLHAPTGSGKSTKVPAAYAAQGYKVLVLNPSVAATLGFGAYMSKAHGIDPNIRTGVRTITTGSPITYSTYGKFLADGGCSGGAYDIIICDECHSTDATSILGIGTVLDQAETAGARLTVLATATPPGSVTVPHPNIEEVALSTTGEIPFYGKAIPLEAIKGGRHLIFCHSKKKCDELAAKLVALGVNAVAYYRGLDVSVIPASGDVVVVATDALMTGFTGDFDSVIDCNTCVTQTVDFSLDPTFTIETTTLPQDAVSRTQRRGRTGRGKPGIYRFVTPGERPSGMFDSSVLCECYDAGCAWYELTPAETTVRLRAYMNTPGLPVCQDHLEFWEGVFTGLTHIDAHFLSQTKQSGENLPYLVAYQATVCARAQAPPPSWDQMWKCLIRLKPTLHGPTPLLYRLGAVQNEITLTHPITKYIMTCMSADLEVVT

Row | Ki [1] | Ki [2] | Ki [3] | SMILES
1 | 38.1 µM | 1.36 µM |  | COP(=O)(O)CC(NC(=O)c1ccc2nc(Cc3nc4ccc(C(N)=O)cc4[nH]3)n(C)c2c1)C(=O)O (centres undefined)
2 |  | 0.61 µM | > 300 µM | CC(C)(C)Cn1c(Cc2nc3ccccc3[nH]2)nc2ccc(C(=O)NC(CP(=O)(O)O)C(=O)O)cc21 (centres undefined)
3 |  | 0.28 µM | 17 µM | Cn1c(Cc2nc3c(F)c(F)c(F)c(F)c3[nH]2)nc2ccc(C(=O)NC(CP(=O)(O)O)C(=O)O)cc21 (centres undefined)
4 |  | 0.073 µM | 15 µM | Cn1c(C(F)(F)c2nc3ccc(C(=O)NC(CP(=O)(O)O)C(=O)O)cc3[nH]2)nc2ccc(C(=O)NC(CP(=O)(O)O)C(=O)O)cc21 (centres undefined)
5 | 215 µM | 0.23 µM |  | CC(c1nc2ccccc2[nH]1)c1nc2ccc(C(=O)NC(CP(=O)(O)O)C(=O)O)cc2n1C (centres undefined)
6 | 150 µM | 32 µM |  | CC(=O)NCc1nc2ccc(C(=O)NC(CP(=O)(O)O)C(=O)O)cc2n1C (centres undefined)
7 |  | 4 µM | 15 µM | Cn1c(C(F)(F)c2nc3cc(F)c(F)cc3[nH]2)nc2ccc(C(=O)NC(CP(=O)(O)O)C(=O)O)cc21 (centres undefined)
8 | 58 µM | 0.24 µM |  | Cn1c(Cc2nc3c(F)cc(F)cc3[nH]2)nc2ccc(C(=O)NC(CP(=O)(O)O)C(=O)O)cc21 (centres undefined)
9 | 70 µM | 0.41 µM |  | Cn1c(Cc2nc3cc(C(F)(F)F)ccc3[nH]2)nc2ccc(C(=O)NC(CP(=O)(O)O)C(=O)O)cc21 (centres undefined)
10 |  | 21 µM | 66 µM | Cc1cccc2[nH]c(C(F)(F)c3nc4ccc(C(=O)NC(CP(=O)(O)O)C(=O)O)cc4n3C)nc12 (centres undefined)
11 | 95 µM | 0.28 µM |  | Cn1c(Cc2nc3cc(F)ccc3[nH]2)nc2ccc(C(=O)NC(CP(=O)(O)O)C(=O)O)cc21 (centres undefined)
12 | 181 µM | 1.2 µM |  | CC(c1nc2ccccc2[nH]1)c1nc2cccc(C(=O)NC(CP(=O)(O)O)C(=O)O)c2n1C (centres undefined)
13 |  | 0.2 µM | 21 µM | Cn1c(Cc2nc3c(F)c(F)c(F)cc3[nH]2)nc2ccc(C(=O)NC(CP(=O)(O)O)C(=O)O)cc21 (centres undefined)
14 | > 300 µM | > 300 µM |  | CC(c1nc2ccc(C(N)=O)cc2[nH]1)c1nc2cc(C(=O)C(CP(=O)(O)O)C(=O)O)ccc2n1C (centres undefined)
15 |  | 10 µM | > 300 µM | Cc1cccc2[nH]c(Cc3nc4ccc(C(=O)NC(CP(=O)(O)O)C(=O)O)cc4n3C)nc12 (centres undefined)
16 |  | 0.027 µM | 1 µM | Cn1c(C(F)(F)c2nc3ccc(C(=O)NC(CP(=O)(O)O)C(=O)O)cc3[nH]2)nc2ccc(C(=O)NC(CP(=O)(O)O)C(=O)NC(CP(=O)(O)O)C(=O)O)cc21 (centres undefined)
17 |  | 2.9 µM | 12 µM | Cn1c(C(F)(F)c2nc3c(F)c(F)cc(F)c3[nH]2)nc2ccc(C(=O)NC(CP(=O)(O)O)C(=O)O)cc21 (centres undefined)
18 | 140 µM | 3.8 µM |  | Cn1c(Cc2nc3ccc(C(=O)NC(CP(=O)(O)O)C(=O)O)cc3n2C)nc2ccccc21 (centres undefined)
19 |  | 0.82 µM | 19.6 µM | Cn1c(C(F)(F)c2nc3ccccc3[nH]2)nc2ccc(C(=O)NC(CP(=O)(O)O)C(=O)NC(CP(=O)(O)O)C(=O)O)cc21 (centres undefined)
20 |  | 0.87 µM | > 300 µM | CC(C)CCn1c(Cc2nc3ccccc3[nH]2)nc2ccc(C(=O)NC(CP(=O)(O)O)C(=O)O)cc21 (centres undefined)
21 |  | 0.277 µM | 32 µM | COC(=O)C(CP(=O)(O)O)NC(=O)c1ccc2[nH]c(C(F)(F)c3nc4ccc(C(=O)NC(CP(=O)(O)O)C(=O)OC)cc4n3C)nc2c1 (centres undefined)
22 |  | 0.49 µM | 24 µM | COc1cccc2[nH]c(Cc3nc4ccc(C(=O)NC(CP(=O)(O)O)C(=O)O)cc4n3C)nc12 (centres undefined)

Row | Ki [1] | Ki [2] | Ki [3] | SMILES
23 |  |  | 1.1 µM | Cn1c(C(F)(F)c2nc3ccccc3[nH]2)nc2ccc(C(=O)NC(CP(=O)(O)O)C(=O)O)cc21 (centres undefined)
24 |  | 0.55 µM | 72 µM | Cn1c(C(F)c2nc3c(F)c(F)cc(F)c3[nH]2)nc2ccc(C(=O)NC(CP(=O)(O)O)C(=O)O)cc21 (centres undefined)
25 |  | 1.4 µM | 25 µM | Cn1c(C(F)(F)c2nc3c(F)cc(F)cc3[nH]2)nc2ccc(C(=O)NC(CP(=O)(O)O)C(=O)O)cc21 (centres undefined)
26 |  | 0.24 µM | 98 µM | Cc1ccc2nc(Cc3nc4ccc(C(=O)NC(CP(=O)(O)O)C(=O)O)cc4n3C)[nH]c2c1 (centres undefined)
27 | 110 µM | 83 µM |  | CC(c1ncc[nH]1)c1nc2ccc(C(=O)NC(CP(=O)(O)O)C(=O)O)cc2n1C (centres undefined)
28 |  | 0.66 µM | 91 µM | Cn1c(C(F)c2nc3c(F)cc(F)cc3[nH]2)nc2ccc(C(=O)NC(CP(=O)(O)O)C(=O)O)cc21 (centres undefined)
29 | > 300 µM | 68 µM |  | Cn1c(Cc2nc3ccc(C(N)=O)cc3[nH]2)nc2ccc(C(=O)NCC(=O)O)cc21
30 | 25 µM | 0.21 µM |  | Cn1c(Cc2nc3cc(F)c(F)cc3[nH]2)nc2ccc(C(=O)NC(CP(=O)(O)O)C(=O)O)cc21 (centres undefined)
31 |  | 0.37 µM | > 300 µM | CC(C)Cn1c(Cc2nc3ccccc3[nH]2)nc2ccc(C(=O)NC(CP(=O)(O)O)C(=O)O)cc21 (centres undefined)
32 |  | 0.45 µM | > 300 µM | Cn1c(Cc2nc3ccccc3[nH]2)nc2ccc(C(=O)NC(CP(=O)(O)O)C(=O)O)cc21 (centres undefined)
33 |  | 0.47 µM | 37 µM | Cn1c(C(F)c2nc3ccccc3[nH]2)nc2ccc(C(=O)NC(CP(=O)(O)O)C(=O)O)cc21 (centres undefined)
34 |  | 12 µM | > 300 µM | CC(C)n1c(Cc2nc3ccccc3[nH]2)nc2ccc(C(=O)NC(CP(=O)(O)O)C(=O)O)cc21 (centres undefined)
35 |  | 0.27 µM | 140 µM | Cn1c(Cc2nc3c(F)c(F)ccc3[nH]2)nc2ccc(C(=O)NC(CP(=O)(O)O)C(=O)O)cc21 (centres undefined)
36 |  | 0.35 µM | 22 µM | Cn1c(Cc2nc3c(F)cc(F)c(F)c3[nH]2)nc2ccc(C(=O)NC(CP(=O)(O)O)C(=O)O)cc21 (centres undefined)
37 |  | 0.2 µM | 187 µM | COc1ccc2nc(Cc3nc4ccc(C(=O)NC(CP(=O)(O)O)C(=O)O)cc4n3C)[nH]c2c1 (centres undefined)
38 |  | 2.4 µM | 38 µM | Cn1c(C(F)(F)c2nc3ccc(Cl)cc3[nH]2)nc2ccc(C(=O)NC(CP(=O)(O)O)C(=O)O)cc21 (centres undefined)
39 |  | 1.2 µM | 74 µM | Cn1c(C(F)(F)c2nc3ccc(C(N)=O)cc3[nH]2)nc2ccc(C(=O)NC(CP(=O)(O)O)C(=O)O)cc21 (centres undefined)
40 | 130 µM | 0.38 µM |  | Cn1c(Cc2nc3ccc(Cl)cc3[nH]2)nc2ccc(C(=O)NC(CP(=O)(O)O)C(=O)O)cc21 (centres undefined)
41 |  | 0.2 µM | 170 µM | Cn1c(Cc2nc3cc(C(N)=O)ccc3[nH]2)nc2ccc(C(=O)NC(CP(=O)(O)O)C(=O)O)cc21 (centres undefined)
42 |  | 0.14 µM | 140 µM | O=C(NC(CP(=O)(O)O)C(=O)O)c1ccc2nc(Cc3nc4ccccc4[nH]3)n(CC3CC3)c2c1 (centres undefined)
43 |  | 1.3 µM | 55 µM | Cn1c(C(F)(F)c2nc3cc(F)ccc3[nH]2)nc2ccc(C(=O)NC(CP(=O)(O)O)C(=O)O)cc21 (centres undefined)

Row | SMILES | Ki [1] | Ki [2] | Ki [3]
44 | Cn1c(Cc2nc3ccc(C(=O)NC(CP(=O)(O)O)C(=O)O)cc3[nH]2)nc2ccc(C(=O)NC(CP(=O)(O)O)C(=O)O)cc21 (centres undefined) |  | 0.1 µM | 21 µM
45 | Cn1c(Cc2nc3ccc(O)cc3[nH]2)nc2ccc(C(=O)NC(CP(=O)(O)O)C(=O)O)cc21 (centres undefined) |  | 0.19 µM | 250 µM
